Reference: ChEMBL document CHEMBL1914435, “Synthesis and evaluation of novel macrocyclic antifungal peptides” (2011)
Values after ≈ are worked out from the molar mass of the structure shown. Each block holds one compound with its values, some of them ahead of it. Active and inactive are the calls of the source. No cut-off for these calls is given here. Starred links: 1 amine or outer side, 2 acyl side, 3 side chain; linkers in the order of their positions; H or OH if unused. Positions of bridges follow the written chain, without caps; N, C: chain ends. Non-standard residues stand in square brackets, D forms with d. Residues, ends and D or L forms follow the SMILES beside them. *: point of attachment. pTerphenylCO(4''-OnC5H11) = CCCCCOc1ccc(-c2ccc(-c3ccc(C(=O)*)cc3)cc2)cc1; hTyr = N[C@@H](CCc1ccc(O)cc1)C(=O)O; Ethylenediamine = C(CN[*:2])N[*:1]; Palmitoyl = CCCCCCCCCCCCCCCC(=O)*; Hyp = O=C(O)[C@@H]1C[C@@H](O)CN1; AllylGly = C=CC[C@H](N)C(=O)O; Orn = NCCC[C@H](N)C(=O)O; NHNH2 = NN*

Key:
Candida albicans [1] = assay: Antifungal activity against Candida albicans CBS 9975 after 24 hrs by broth microdilution method; assay type: functional; settings: for MIC: CBS 9975, 24 h
Summary of the method: (§1)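 Broth microdilution in YPD (1% yeast extract, 2% peptone, 1% dextrose). Compounds dissolved in water or 10% DMSO at 1 mg/mL, diluted fivefold in YPD, then serially twofold. CBS yeast isolates were grown on YPD agar for 24 h at 30 °C, then in YPD broth with shaking for 24 h. Inoculum was ~1.5 × 10³ cells/ml. Incubation at 30 °C. MIC read visually at 24 h as the lowest concentration giving full growth inhibition.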

Pichia kudriavzevii = assay: Antifungal activity against Candida krusei after 24 hrs by broth microdilution method; assay type: functional, organism-based; summary of the method: as §1
Candida parapsilosis = assay: Antifungal activity against Candida parapsilosis after 24 hrs by broth microdilution method; assay type: functional, organism-based; summary of the method: as §1
Candida tropicalis = assay: Antifungal activity against Candida tropicalis after 24 hrs by broth microdilution method; assay type: functional, organism-based; summary of the method: as §1
Candida albicans [2] = assay: Antifungal activity against Candida albicans after 24 hrs by broth microdilution method; assay type: functional, organism-based; summary of the method: as §1
Candida dubliniensis = assay: Antifungal activity against Candida dubliniensis after 24 hrs by broth microdilution method; assay type: functional, organism-based; summary of the method: as §1
Nakaseomyces glabratus = assay: Antifungal activity against Candida glabrata after 24 hrs by broth microdilution method; assay type: functional, organism-based; summary of the method: as §1
Candida albicans [3] = assay: Antifungal activity against Candida albicans CBS 9975 assessed as agglutinated enlarged round cells after 24 hrs by broth microdilution method; assay type: functional, organism-based
Candida albicans [4] = assay: Antifungal activity against Candida albicans CBS 9975 assessed as enlarged round cells with distorted cytoplasm after 24 hrs by broth microdilution method; assay type: functional, organism-based
Candida albicans [5] = assay: Antifungal activity against Candida albicans CBS 9975 assessed as enlarged round cells with large vacuoles after 24 hrs by broth microdilution method; assay type: functional, organism-based
Candida albicans [6] = assay: Antifungal activity against Candida albicans CBS 9975 assessed as reduction in budding cells after 24 hrs by broth microdilution method; assay type: functional, organism-based

SMILES: CCCCCOc1ccc(-c2ccc(-c3ccc(C(=O)N[C@H]4C/C=C\C[C@@H](C(=O)O)NC(=O)[C@@H]5C[C@@H](O)CN5C(=O)[C@H](CCCN)NC(=O)[C@H](CCc5ccc(O)cc5)NC(=O)[C@@H]5C[C@@H](O)CN5C(=O)[C@H]([C@@H](C)O)NC4=O)cc3)cc2)cc1 ({pTerphenylCO(4''-OnC5H11)}-[AllylGly]T[Hyp][hTyr][Orn][Hyp][AllylGly]-OH; staple (Z) 1-7)
Activity (Candida albicans [1]): Dose-dependent effect
MIC (Candida albicans [1]): > 100 µg/mL
Activity (Candida albicans [3]): Active
Activity (Candida albicans [4]): Active
Activity (Candida albicans [5]): Active
Activity (Candida albicans [6]): Active

SMILES: CCCCCOc1ccc(-c2ccc(-c3ccc(C(=O)N[C@H]4C/C=C\C[C@@H](C(=O)NN)NC(=O)[C@@H]5C[C@@H](O)CN5C(=O)[C@H](CCCN)NC(=O)[C@H](CCc5ccc(O)cc5)NC(=O)[C@@H]5C[C@@H](O)CN5C(=O)[C@H]([C@@H](C)O)NC4=O)cc3)cc2)cc1 ({pTerphenylCO(4''-OnC5H11)}-[AllylGly]T[Hyp][hTyr][Orn][Hyp][AllylGly]-NHNH2; staple (Z) 1-7)
Activity (Candida albicans [1]): Dose-dependent effect
MIC (Candida albicans [1]): > 100 µg/mL

SMILES: CCCCCOc1ccc(-c2ccc(-c3ccc(C(=O)N[C@H]4C/C=C\C[C@@H](C(=O)OC)NC(=O)[C@@H]5C[C@@H](O)CN5C(=O)[C@H](CCCN)NC(=O)[C@H](CCc5ccc(O)cc5)NC(=O)[C@@H]5C[C@@H](O)CN5C(=O)[C@H]([C@@H](C)O)NC4=O)cc3)cc2)cc1 ({pTerphenylCO(4''-OnC5H11)}-[AllylGly]T[Hyp][hTyr][Orn][Hyp][AllylGly]-OMe; staple (Z) 1-7)
MIC (Candida albicans [1]): > 100 µg/mL

SMILES: CCCCCOc1ccc(-c2ccc(-c3ccc(C(=O)N[C@H]4C/C=C\C[C@@H](C(=O)NCCN)NC(=O)[C@@H]5C[C@@H](O)CN5C(=O)[C@H](CCCN)NC(=O)[C@H](CCc5ccc(O)cc5)NC(=O)[C@@H]5C[C@@H](O)CN5C(=O)[C@H]([C@@H](C)O)NC4=O)cc3)cc2)cc1 ({pTerphenylCO(4''-OnC5H11)}-[AllylGly]T[Hyp][hTyr][Orn][Hyp][AllylGly]-Ethylenediamine; staple (Z) 1-7)
Activity (Candida albicans [1]): Dose-dependent effect
MIC (Candida albicans [1]): > 100 µg/mL

SMILES: CCCCCCCCCCCCCCCC(=O)N[C@H]1C/C=C\C[C@@H](C(=O)O)NC(=O)[C@@H]2C[C@@H](O)CN2C(=O)[C@H](CCCN)NC(=O)[C@H](CCc2ccc(O)cc2)NC(=O)[C@@H]2C[C@@H](O)CN2C(=O)[C@H]([C@@H](C)O)NC1=O (Palmitoyl-[AllylGly]T[Hyp][hTyr][Orn][Hyp][AllylGly]-OH; staple (Z) 1-7)
MIC (Candida albicans [1]): > 100 µg/mL

SMILES: CCCCCOc1ccc(-c2ccc(-c3ccc(C(=O)N[C@H]4CCCCNC(=O)[C@@H]5C[C@@H](O)CN5C(=O)[C@H](CCCN)NC(=O)[C@H](CCc5ccc(O)cc5)NC(=O)[C@@H]5C[C@@H](O)CN5C(=O)[C@H]([C@@H](C)O)NC4=O)cc3)cc2)cc1 ({pTerphenylCO(4''-OnC5H11)}-KT[Hyp][hTyr][Orn][Hyp]; lactam 1-C)
Activity (Pichia kudriavzevii): Active
Activity (Candida parapsilosis): Active
Activity (Candida tropicalis): Active
MIC (Candida albicans [1]): > 100 µg/mL
Activity (Candida albicans [2]): Active
Activity (Candida dubliniensis): Active
Activity (Nakaseomyces glabratus): Active

SMILES: CCCCCCCCCCCCCCCC(=O)N[C@H]1CSSC[C@@H](C(N)=O)NC(=O)[C@@H]2C[C@@H](O)CN2C(=O)[C@H](CCCN)NC(=O)[C@H](CCc2ccc(O)cc2)NC(=O)[C@@H]2C[C@@H](O)CN2C(=O)[C@H]([C@@H](C)O)NC1=O (Palmitoyl-CT[Hyp][hTyr][Orn][Hyp]C-NH2; disulfide 1-7)
MIC (Candida albicans [1]): > 100 µg/mL

SMILES: CCCCCCCCCCCCCCCC(=O)N[C@H]1CCCC[C@@H](C(=O)O)NC(=O)[C@@H]2C[C@@H](O)CN2C(=O)[C@H](CCCN)NC(=O)[C@H](CCc2ccc(O)cc2)NC(=O)[C@@H]2C[C@@H](O)CN2C(=O)[C@H]([C@@H](C)O)NC1=O
MIC (Candida albicans [1]): > 100 µg/mL

SMILES: CCCCCCCCCCCCCCCC(=O)N[C@H]1C/C=C\C[C@@H](C(N)=O)NC(=O)[C@@H]2C[C@@H](O)CN2C(=O)[C@H](CCCN)NC(=O)[C@H](CCc2ccc(O)cc2)NC(=O)[C@@H]2C[C@@H](O)CN2C(=O)[C@H]([C@@H](C)O)NC1=O (Palmitoyl-[AllylGly]T[Hyp][hTyr][Orn][Hyp][AllylGly]-NH2; staple (Z) 1-7)
MIC (Candida albicans [1]): > 100 µg/mL

SMILES: CCCCCOc1ccc(-c2ccc(-c3ccc(C(=O)N[C@H]4CCCC[C@@H](C(=O)O)NC(=O)[C@@H]5C[C@@H](O)CN5C(=O)[C@H](CCCN)NC(=O)[C@H](CCc5ccc(O)cc5)NC(=O)[C@@H]5C[C@@H](O)CN5C(=O)[C@H]([C@@H](C)O)NC4=O)cc3)cc2)cc1
MIC (Candida albicans [1]): > 100 µg/mL

More lines, main results first:

MIC (Candida albicans [1]): > 100 µg/mL
SMILES: CCCCCCCCCCCCCCCC(=O)N[C@H]1CCCC[C@@H](C(N)=O)NC(=O)[C@@H]2C[C@@H](O)CN2C(=O)[C@H](CCCN)NC(=O)[C@H](CCc2ccc(O)cc2)NC(=O)[C@@H]2C[C@@H](O)CN2C(=O)[C@H]([C@@H](C)O)NC1=O

MIC (Candida albicans [1]): 25 µg/mL (≈ 26.1 µM)
SMILES: CCCCCCCCCCCCCCCC(=O)N[C@H]1CCCNC(=O)[C@@H]2C[C@@H](O)CN2C(=O)[C@H]([C@@H](C)O)NC(=O)[C@H](CCc2ccc(O)cc2)NC(=O)[C@@H]2C[C@@H](O)CN2C(=O)[C@H]([C@@H](C)O)NC1=O (Palmitoyl-[Orn]T[Hyp][hTyr]T[Hyp]; lactam 1-C)
Activity (Pichia kudriavzevii): Active
Activity (Candida parapsilosis): Active
Activity (Candida tropicalis): Active
Activity (Candida albicans [2]): Active
Activity (Candida dubliniensis): Active
Activity (Nakaseomyces glabratus): Active

MIC (Candida albicans [1]): 0.14 µg/mL (≈ 0.13 µM)
SMILES: CCCCCOc1ccc(-c2ccc(-c3ccc(C(=O)N[C@H]4CCCNC(=O)[C@@H]5C[C@@H](O)CN5C(=O)[C@H](CCCN)NC(=O)[C@H](CCc5ccc(O)cc5)NC(=O)[C@@H]5C[C@@H](O)CN5C(=O)[C@H]([C@@H](C)O)NC4=O)cc3)cc2)cc1 ({pTerphenylCO(4''-OnC5H11)}-[Orn]T[Hyp][hTyr][Orn][Hyp]; lactam 1-C)
Activity (Pichia kudriavzevii): Active
Activity (Candida parapsilosis): Active
Activity (Candida tropicalis): Active
Activity (Candida albicans [2]): Active
Activity (Candida dubliniensis): Active
Activity (Nakaseomyces glabratus): Active

MIC (Candida albicans [1]): > 100 µg/mL
SMILES: CCCCCOc1ccc(-c2ccc(-c3ccc(C(=O)N[C@H]4C/C=C\C[C@@H](CO)NC(=O)[C@@H]5C[C@@H](O)CN5C(=O)[C@H](CCCN)NC(=O)[C@H](CCc5ccc(O)cc5)NC(=O)[C@@H]5C[C@@H](O)CN5C(=O)[C@H]([C@@H](C)O)NC4=O)cc3)cc2)cc1
Activity (Candida albicans [1]): Dose-dependent effect

MIC (Candida albicans [1]): 0.025 µg/mL (≈ 0.0229 µM)
SMILES: CC[C@H](C)C[C@H](C)CCCCCCCCC(=O)N[C@H]1C[C@@H](O)[C@@H](NCCN)NC(=O)[C@@H]2[C@@H](O)CCN2C(=O)[C@H]([C@H](O)CCN)NC(=O)[C@H]([C@H](O)[C@@H](O)c2ccc(O)cc2)NC(=O)[C@@H]2C[C@@H](O)CN2C(=O)[C@H]([C@@H](C)O)NC1=O [CASPOFUNGIN]

MIC (Candida albicans [1]): 4.38 µg/mL (≈ 4.51 µM)
SMILES: CCCCCCCCCCCCCCCC(=O)N[C@H]1CCCNC(=O)[C@@H]2C[C@@H](O)CN2C(=O)[C@H](CCCN)NC(=O)[C@H](CCc2ccc(O)cc2)NC(=O)[C@@H]2C[C@@H](O)CN2C(=O)[C@H]([C@@H](C)O)NC1=O (Palmitoyl-[Orn]T[Hyp][hTyr][Orn][Hyp]; lactam 1-C)
Activity (Pichia kudriavzevii): Active
Activity (Candida parapsilosis): Active
Activity (Candida tropicalis): Active
Activity (Candida albicans [2]): Active
Activity (Candida dubliniensis): Active
Activity (Nakaseomyces glabratus): Active

MIC (Candida albicans [1]): 0.47 µg/mL (≈ 0.442 µM)
SMILES: CCCCCOc1ccc(-c2ccc(-c3ccc(C(=O)N[C@H]4CCCNC(=O)[C@@H]5C[C@@H](O)CN5C(=O)[C@H]([C@@H](C)O)NC(=O)[C@H](CCc5ccc(O)cc5)NC(=O)[C@@H]5C[C@@H](O)CN5C(=O)[C@H]([C@@H](C)O)NC4=O)cc3)cc2)cc1 ({pTerphenylCO(4''-OnC5H11)}-[Orn]T[Hyp][hTyr]T[Hyp]; lactam 1-C)
Activity (Pichia kudriavzevii): Active
Activity (Candida parapsilosis): Active
Activity (Candida tropicalis): Active
Activity (Candida albicans [2]): Active
Activity (Candida dubliniensis): Active
Activity (Nakaseomyces glabratus): Active
